ChEMBL document CHEMBL1148398, “Design, synthesis, and biological evaluation of thio-containing compounds with serum HDL-cholesterol-elevating properties” (2004)

How the values were obtained:
Rattus norvegicus [1] = experiment: Effect of compound on alkaline phosphatase (ALKP) levels in 7th group of normal chow-fed male rats after a dose of 100 mg/kg/day; type: functional, organism-based
Procedure, shortened: (§1)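 Male Sprague–Dawley CD rats (60–80 g) on standard chow under a reversed 12 h light/dark cycle. Compound was suspended in 1.3% Tween 80/0.25% CMC and given as a single daily oral gavage dose for 4 days. Rats were fasted overnight and killed 24 h after the last dose. Serum ALT, AST, ALKP and LDH were read on a clinical analyzer. Weight gain was start versus end weight. Mean ± SEM, n = 6.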

Rattus norvegicus [2] = experiment: Effect of compound on low-density lipoprotein cholesterol levels in 1st group of normal chow-fed male rats after a dose of 1 mg/kg/day; type: functional, organism-based
Procedure, shortened: (§2)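 Male Sprague–Dawley CD rats, 60–80 g, on standard chow with reverse 12 h light/dark cycle. One oral gavage dose daily for 4 days, suspended in 1.3% Tween 80 and 0.25% CMC. Fasted overnight; sacrificed 24 h after the last dose. Serum TC on clinical analyzer, lipoproteins by FPLC with cholesterol per fraction, T4 on analyzer. Mean ± SEM, six rats per group.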

Cricetinae gen. sp. [3] = experiment: Effect of compound on thyroxine levels in 1st group of cholesterol-fed male hamsters at 3 mg/kg/day after 14 days of treatment; conditions: Mesocricetus auratus
Cricetinae gen. sp. [4] = experiment: Effect of compound on liver weight in 2nd group of cholesterol-fed male hamsters at 10 mg/kg/day after 14 days of treatment; type: functional
Procedure, shortened: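 Male Syrian Golden hamsters, 90–100 g, fed chow plus 0.25% cholesterol for 2 weeks before and throughout dosing. Compound suspended in 2% Tween 80 in saline, given by oral gavage for 14 days; vehicle controls. Fasted 4 h, last dose 2 h before sacrifice, then weighed and blood and liver collected. Liver enzymes read on a clinical analyzer. Six per group, mean ± SEM.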

Rattus norvegicus [5] = experiment: Effect of compound on alanine aminotransferase (ALT) levels in 2nd group of normal chow-fed male rats after a dose of 2 mg/kg/day; type: functional, organism-based; procedure, shortened: as §1
Rattus norvegicus [6] = experiment: Effect of compound on triglycerides level in 3rd group of normal chow-fed male rats after a dose of 5 mg/kg/day; type: functional, organism-based
Procedure, shortened: (§3)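 Male Sprague–Dawley CD rats (60–80 g) on Purina 5001 chow with a reverse 12 h light/dark cycle. Dosed once daily by oral gavage for 4 days, suspended in 1.3% Tween 80 / 0.25% CMC. Fasted overnight and bled 24 h after the last dose. Serum TC and glycerol-blanked TG measured enzymatically; VLDL-C by FPLC fractionation with cholesterol assay. n=6, mean ± SEM.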

Cricetinae gen. sp. [7] = experiment: Effect of compound on aspartate aminotransferase (AST) levels in 1st group of cholesterol-fed male hamsters at 3 mg/kg/day after 14 days of treatment; conditions: Mesocricetus auratus
Rattus norvegicus [8] = experiment: Effect of compound on thyroxine levels in 2nd group of normal chow-fed male rats after a dose of 2 mg/kg/day; type: functional, organism-based; procedure, shortened: as §2
Rattus norvegicus [9] = experiment: Effect of compound on relative liver weight in 2nd group of normal chow-fed male rats after a dose of 2 mg/kg/day; type: functional
Procedure, shortened: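 Chow-fed male Sprague–Dawley CD rats, 60–80 g, dosed by oral gavage once daily for 4 days in 1.3% Tween 80/0.25% CMC. Fasted overnight and sacrificed 24 h after the last dose. Liver weight expressed as % of body weight at termination. Six per group, mean ± SEM.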

Cricetinae gen. sp. [10] = experiment: Effect of compound on low-density lipoprotein cholesterol levels in 3rd group of cholesterol-fed male hamsters at 30 mg/kg/day after 14 days of treatment; conditions: Mesocricetus auratus
Cricetinae gen. sp. [11] = experiment: Effect of compound on lactic dehydrogenase (LDH) levels in 1st group of cholesterol-fed male hamsters at 3 mg/kg/day after 14 days of treatment; conditions: Mesocricetus auratus
Rattus norvegicus [12] = experiment: Effect of compound on serum high-density lipoprotein cholesterol concentration in chow-fed male rats at a dose of 100 mg/kg/day; type: functional, organism-based
Procedure, shortened: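 Separate dose-response study in male Sprague–Dawley CD rats, 60–80 g, on chow. Oral gavage once daily for 4 days in 1.3% Tween 80 / 0.25% CMC; fasted overnight, bled 24 h after last dose. Apo-A1 by ELISA with rabbit anti-rat primary, alkaline phosphatase-conjugated anti-rabbit IgG and p-nitrophenyl phosphate substrate. HDL-C by FPLC fractionation. Mean ± SEM, six per group.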

Rattus norvegicus [13] = experiment: Effect of compound on low-density lipoprotein cholesterol levels in 5th group of normal chow-fed male rats after a dose of 20 mg/kg/day; type: functional, organism-based; procedure, shortened: as §2
[14] = Effect on serum lipids in 1st group of cholesterol-fed male hamsters at 3 mg/kg/day after 14 days of treatment was evaluated as ratio of total cholesterol levels to high-density lipoprotein cholesterol levels; type: functional
Procedure, shortened: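 Male Syrian Golden hamsters on chow plus 0.25% cholesterol, 2 weeks before and during dosing. Oral gavage for 14 days in 2% Tween 80/saline. Fasted 4 h before sacrifice. Serum total cholesterol measured enzymatically; HDL-C from cholesterol in FPLC lipoprotein fractions; TC/HDL-C ratio calculated. Six per group, mean ± SEM.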

Rattus norvegicus [15] = experiment: Effect of compound on low-density lipoprotein cholesterol levels in 4th group of normal chow-fed male rats after a dose of 10 mg/kg/day; type: functional, organism-based; procedure, shortened: as §2
Rattus norvegicus [16] = experiment: Effect of compound on lactic dehydrogenase (LDH) levels in 2nd group of normal chow-fed male rats after a dose of 2 mg/kg/day; type: functional, organism-based; procedure, shortened: as §1
Cricetinae gen. sp. [17] = experiment: Percent change in total plasma cholesterol following oral administration of compound in hypercholesterolemic hamsters at 100 mg/kg/day for 14 days; type: functional
Procedure, shortened: (§4)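 Male Syrian Golden hamsters pre-fed chow plus 0.25% cholesterol for 2 weeks and kept on it. Dosed 100 mg/kg/day by oral gavage in 2% Tween 80/saline for 14 days. Serum total cholesterol and glycerol-blanked triglycerides read enzymatically; lipoproteins separated by FPLC with cholesterol measured in each fraction. % change versus vehicle controls; six per group, p < 0.05.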

Rattus norvegicus [18] = experiment: Effect of compound on liver weight in 2nd group of normal chow-fed male rats after a dose of 2 mg/kg/day; type: functional
Procedure, shortened: (§5)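 Male Sprague–Dawley CD rats, 60–80 g, on chow with a reverse 12 h light/dark cycle. Given one oral gavage dose daily for 4 days, suspended in 1.3% Tween 80/0.25% CMC. Fasted overnight and sacrificed 24 h after the last dose for blood and liver. Serum liver enzymes read on a clinical analyzer. Six per group, mean ± SEM.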

Rattus norvegicus [19] = experiment: Effect of compound on very low-density lipoprotein cholesterol levels in 1st group of normal chow-fed male rats after a dose of 1 mg/kg/day; type: functional, organism-based; procedure, shortened: as §3
Rattus norvegicus [20] = experiment: Effect of compound on gain in body weight in 3rd group of normal chow-fed male rats after a dose of 5 mg/kg/day; type: functional; procedure, shortened: as §1
Cricetinae gen. sp. [21] = experiment: Percent change in triglycerides following oral administration of compound in hypercholesterolemic hamsters at 100 mg/kg/day for 14 days; type: functional; procedure, shortened: as §4
Rattus norvegicus [22] = experiment: Effect of compound on lactic dehydrogenase (LDH) levels in 5th group of normal chow-fed male rats after a dose of 20 mg/kg/day; type: functional, organism-based; procedure, shortened: as §5
Rattus norvegicus [23] = experiment: Effect of compound on gain in body weight in 6th group of normal chow-fed male rats after a dose of 50 mg/kg/day; type: functional; procedure, shortened: as §1
Rattus norvegicus [24] = experiment: Effect of compound on very low-density lipoprotein cholesterol levels in 7th group of normal chow-fed male rats after a dose of 100 mg/kg/day; type: functional, organism-based; procedure, shortened: as §3

CCN1CC(=O)N(c2cc(Cl)ccc2C)C1=S
Level (Rattus norvegicus [1]): 382 U l-1
Serum level (Rattus norvegicus [2]): 5.7 mg/dL
Serum level (Cricetinae gen. sp. [3]): 5.8 µg/dL
Liver weight (Cricetinae gen. sp. [4]): 9.08 g
Level (Rattus norvegicus [5]): 59 U l-1
Serum level (Rattus norvegicus [6]): 18 mg/dL
Level (Cricetinae gen. sp. [7]): 312 U l-1
Serum level (Rattus norvegicus [8]): 4.33 µg/dL
Relative liver weight (Rattus norvegicus [9]): 3.9%
Serum level (Cricetinae gen. sp. [10]): 125 mg/dL
Level (Cricetinae gen. sp. [11]): 1230 U l-1
Serum level (Rattus norvegicus [12]): 104 mg/dL
Serum level (Rattus norvegicus [13]): 8.5 mg/dL
Ratio [14]: 3.14
Serum level (Rattus norvegicus [15]): 8.1 mg/dL
Level (Rattus norvegicus [16]): 692 U l-1
Change (Cricetinae gen. sp. [17]): -3.3%
Liver weight (Rattus norvegicus [18]): 7.3 g
Serum level (Rattus norvegicus [19]): 4.3 mg/dL
Body weight (Rattus norvegicus [20]): 30.7 g
Change (Cricetinae gen. sp. [21]): -34%
Level (Rattus norvegicus [22]): 1140 U l-1
Body weight (Rattus norvegicus [23]): 27.5 g
Serum level (Rattus norvegicus [24]): 5.7 mg/dL
